According to ChEMBL document CHEMBL3112537, “A novel series of 6-substituted 3-(pyrrolidin-1-ylmethyl)chromen-2-ones as selective monoamine oxidase (MAO) A inhibitors” (Eur J Med Chem, 2014):

Legend:
[1] = target: T1, Amine oxidase [flavin-containing] B (Homo sapiens, UniProt P27338); assay: Inhibition of MAO-B (unknown origin)
T1 sequence (P27338 whole entry): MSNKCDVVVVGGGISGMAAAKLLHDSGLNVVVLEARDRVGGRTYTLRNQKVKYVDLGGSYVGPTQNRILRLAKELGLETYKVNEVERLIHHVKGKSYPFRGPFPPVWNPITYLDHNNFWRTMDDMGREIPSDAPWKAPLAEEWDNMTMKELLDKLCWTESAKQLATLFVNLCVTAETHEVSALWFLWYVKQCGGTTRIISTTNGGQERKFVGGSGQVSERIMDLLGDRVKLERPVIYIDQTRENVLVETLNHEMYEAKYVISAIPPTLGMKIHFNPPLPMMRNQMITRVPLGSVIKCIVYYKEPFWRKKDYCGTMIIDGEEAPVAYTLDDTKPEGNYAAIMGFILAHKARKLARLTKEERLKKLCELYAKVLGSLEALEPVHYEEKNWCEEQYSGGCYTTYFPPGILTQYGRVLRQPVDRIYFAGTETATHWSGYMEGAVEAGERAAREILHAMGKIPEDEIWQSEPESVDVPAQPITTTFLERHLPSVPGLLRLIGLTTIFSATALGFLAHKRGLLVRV

[2] = target: T2, Amine oxidase [flavin-containing] A (Homo sapiens, UniProt P21397); assay: Inhibition of MAO-A (unknown origin)
T2 sequence (P21397 whole entry): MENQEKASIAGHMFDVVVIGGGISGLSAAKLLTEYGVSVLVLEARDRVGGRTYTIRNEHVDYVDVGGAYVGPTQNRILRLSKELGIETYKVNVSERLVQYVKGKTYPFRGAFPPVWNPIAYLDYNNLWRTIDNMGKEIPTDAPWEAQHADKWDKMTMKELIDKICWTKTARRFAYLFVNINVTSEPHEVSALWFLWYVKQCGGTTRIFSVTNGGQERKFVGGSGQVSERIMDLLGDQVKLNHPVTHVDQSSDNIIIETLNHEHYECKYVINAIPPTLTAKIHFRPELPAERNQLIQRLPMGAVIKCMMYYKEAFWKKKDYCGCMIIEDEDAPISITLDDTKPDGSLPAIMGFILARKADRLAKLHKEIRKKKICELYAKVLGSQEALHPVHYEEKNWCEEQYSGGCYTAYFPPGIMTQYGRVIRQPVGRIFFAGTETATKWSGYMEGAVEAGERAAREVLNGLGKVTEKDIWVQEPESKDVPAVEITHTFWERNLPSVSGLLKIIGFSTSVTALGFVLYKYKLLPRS

[3] = target: D(2) dopamine receptor (Homo sapiens, UniProt P14416); assay: Antagonist activity at dopamine D2 receptor (unknown origin) expressed in HEK cells co-expressing Gqi5 assessed as inhibition of dopamine-induced effect by FLIPR assay; type: cell-based, HEK293
[4] = Metabolic stability in rat liver microsomes assessed as compound remaining at 5 uM after 60 mins by LC-MS/MS analysis; type: ADME; conditions: read-out: Stability
Summary of the method: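 Incubation with rat liver microsomes, read as % of compound remaining after 60 min.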

[5] = target: T1, Amine oxidase [flavin-containing] B; assay: Inhibition of human recombinant MAO-B assessed as kynuramine oxidation to 4-hydroxyquinoline after 40 mins by LC-MS/MS analysis
Summary of the method: (§1)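 Human MAO A and MAO B inhibition using kynuramine as a mixed substrate for both isoforms. IC50 is given as the mean ± SE of duplicate determinations.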

[6] = test system: Rattus norvegicus; assay: In vivo inhibition of MAO-A in Sprague-Dawley rat assessed as 5-hydroxyindoleacetic acid in brain striatum at 86 umol/kg, sc after 1 hr by HPLC/EC analysis relative to control; type: functional; design: scale not given: the % may be the effect or the level left
Summary of the method: (§2)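 Freely moving rats dosed subcutaneously and sacrificed 1 h later. Striatal DOPAC, 3-MT and 5-HIAA were measured post mortem and expressed as % of saline control (n = 4). Significance was by Student's t-test, P < 0.05.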

[7] = target: T2, Amine oxidase [flavin-containing] A; assay: Inhibition of human recombinant MAO-A assessed as kynuramine oxidation to 4-hydroxyquinoline after 40 mins by LC-MS/MS analysis; summary of the method: as §1
[8] = test system: Rattus norvegicus; assay: In vivo inhibition of MAO-A in Sprague-Dawley rat assessed as 3,4-dihydroxyphenylacetic acid level in brain striatum at 86 umol/kg, sc after 1 hr by HPLC/EC analysis relative to control; type: functional; design: scale not given: the % may be the effect or the level left; summary of the method: as §2
[9] = test system: Rattus norvegicus; assay: In vivo inhibition of MAO-A in Sprague-Dawley rat assessed as 3-methoxytyramine level in brain striatum at 86 umol/kg, sc after 1 hr by HPLC/EC analysis relative to control; type: functional; design: scale not given: the % may be the effect or the level left; summary of the method: as §2

Chain of D(2) dopamine receptor (P14416 whole entry): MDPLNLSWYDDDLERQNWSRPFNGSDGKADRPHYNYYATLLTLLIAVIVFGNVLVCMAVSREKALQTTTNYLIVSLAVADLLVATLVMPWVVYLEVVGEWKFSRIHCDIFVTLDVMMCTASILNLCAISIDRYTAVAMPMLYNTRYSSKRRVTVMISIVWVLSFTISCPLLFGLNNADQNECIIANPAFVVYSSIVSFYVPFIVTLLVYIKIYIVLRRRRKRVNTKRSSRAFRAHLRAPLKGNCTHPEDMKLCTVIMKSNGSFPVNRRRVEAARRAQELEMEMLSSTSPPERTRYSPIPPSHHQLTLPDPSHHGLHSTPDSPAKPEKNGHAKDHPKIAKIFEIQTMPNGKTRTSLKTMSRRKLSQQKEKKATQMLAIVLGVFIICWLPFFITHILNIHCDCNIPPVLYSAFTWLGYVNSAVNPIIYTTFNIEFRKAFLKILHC

| IC50 [1] [µM] | IC50 [2] [µM] | IC50 [3] [µM] | remaining at 1 h, 5 µM [4] [%] | IC50 [5] [µM] | IC50 [7] [µM] | SMILES | Activity [6] [%] | Activity [8] [%] | Activity [9] [%] |
| --- | --- | --- | --- | --- | --- | --- | --- | --- | --- |
| 0.0195 | 0.0676 | – | – | – | – | O=C(O)c1cc2cc([N+](=O)[O-])ccc2oc1=O | – | – | – |
| – | – | 16.3 | 80 | > 100 | 3.77 | Nc1ccc2oc(=O)c(CN3CCCC3)cc2c1 | 72 | 45 | 170 |
